Assay results reported in PMC9099118 (Clinical and Translational Science, 2022).

What was measured:
[1] = format: in vivo, human
Outline: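 Open-label single-dose study in 12 healthy volunteers. Each inhaled 1 mg test compound, with 99mTc surface-associated with the powder and blended with lactose, from a capsule dry-powder inhaler (60 L/min at 4 kPa). 81mKr ventilation and 57Co transmission scans were taken before dosing. Counts were corrected for decay, background and attenuation. Lung deposition was expressed as % of emitted dose (sum of lung, oropharynx, mouthwash, stomach and exhalation filter counts). Device and capsule residue was expressed as % of loaded dose. PI (outer/inner ratio) and sC/P were normalized to 81mKr.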

[2] = Phase I safety: adverse events, Part A; format: in vivo, human; details: for Related AE / Total number of participants with at least one AE / Upper respiratory tract infection / Cough / Headache: n (%)
[3] = Part B MAD, 15 mg b.i.d. (n = 6)

For `CN(CCC#N)C1CCN(C(=O)Cn2cc(NC(=O)c3cnn4cccnc34)c(-c3cc(Cl)ccc3OC(F)F)n2)CC1` [GDC‐0214], the mean emitted dose ([1]; capsule emptying, of loaded dose, 1 mg capsule) was “approximately 81%”, the “calculated mean dose deposited in the lungs” value ([1]; from a single capsule (1 mg)) was “approximately 0.41 mg” and the “Regional airway deposition ratio, PI (penetration index)” value ([1]; normalized for 81mKr gas distribution, mean (CV%), listed as radiolabeled GDC‐0214) was 0.76 (30.47%). The “% Emitted dose, Exhaled” value ([1]; single inhaled 1 mg radiolabeled dose, after the breath-hold, mean) was 0.74%, the “AE leading to withdrawal from treatment” value ([2]; Part A SAD, 0.15 mg (n = 3)) was 0 and the “Serious AE” value ([2]; Part A SAD, 0.15 mg (n = 3)) was 0. The “Total number of AEs” value ([2]; Part A SAD, 0.15 mg (n = 3)) was 1, the “Total number of deaths” value ([2]; Part A SAD, 0.15 mg (n = 3)) was 0 and the “Total number of participants withdrawn from study due to an AE” value (from here on “Total number of participants withdrawn”) ([2]; Part A SAD, 0.15 mg (n = 3)) was 0. For the same molecule, the “Related AE” value ([2]; Part A SAD, 0.15 mg (n = 3)) was 0, the “Total number of participants with at least one AE” value (“Total number … at least one AE” for short) ([2]; Part A SAD, 0.15 mg (n = 3)) was 1 (33.3%) and the “Upper respiratory tract infection” value ([2]; Part A SAD, 0.15 mg (n = 3)) was 0. For the same molecule, the “AE leading to withdrawal from treatment” value ([2]; Part A SAD, 0.5 mg (n = 3)) was 0, the “Serious AE” value ([2]; Part A SAD, 0.5 mg (n = 3)) was 0 and the “Total number of AEs” value ([2]; Part A SAD, 0.5 mg (n = 3)) was 3. The “Total number of deaths” value ([2]; Part A SAD, 0.5 mg (n = 3)) was 0, the “Total number of participants withdrawn” value ([2]; Part A SAD, 0.5 mg (n = 3)) was 0 and the “Related AE” value ([2]; Part A SAD, 0.5 mg (n = 3)) was 0. For the same molecule, the “Total number … at least one AE” value ([2]; Part A SAD, 0.5 mg (n = 3)) was 2 (66.7%), the “Upper respiratory tract infection” value ([2]; Part A SAD, 0.5 mg (n = 3)) was 0 and the “AE leading to withdrawal from treatment” value ([2]; Part A SAD, 1.5 mg (n = 6)) was 0. For the same molecule, the “Serious AE” value ([2]; Part A SAD, 1.5 mg (n = 6)) was 0, the “Total number of AEs” value ([2]; Part A SAD, 1.5 mg (n = 6)) was 5 and the “Total number of deaths” value ([2]; Part A SAD, 1.5 mg (n = 6)) was 0. For the same molecule, the “Total number of participants withdrawn” value ([2]; Part A SAD, 1.5 mg (n = 6)) was 0, the “Related AE” value ([2]; Part A SAD, 1.5 mg (n = 6)) was 1 (16.7%) and the “Total number … at least one AE” value ([2]; Part A SAD, 1.5 mg (n = 6)) was 3 (50.0%). The “AE leading to withdrawal from treatment” value ([2]; Part A SAD, 5 mg (n = 6)) was 0, the “Serious AE” value ([2]; Part A SAD, 5 mg (n = 6)) was 0 and the “Total number of AEs” value ([2]; Part A SAD, 5 mg (n = 6)) was 2. For the same molecule, the “Total number of deaths” value ([2]; Part A SAD, 5 mg (n = 6)) was 0, the “Total number of participants withdrawn” value ([2]; Part A SAD, 5 mg (n = 6)) was 0 and the “Related AE” value ([2]; Part A SAD, 5 mg (n = 6)) was 0. For the same molecule, the “Total number … at least one AE” value ([2]; Part A SAD, 5 mg (n = 6)) was 2 (33.3%), the “Upper respiratory tract infection” value ([2]; Part A SAD, 5 mg (n = 6)) was 0 and the “AE leading to withdrawal from treatment” value ([2]; Part A SAD, 15 mg (n = 6)) was 0. The “Serious AE” value ([2]; Part A SAD, 15 mg (n = 6)) was 0, the “Total number of AEs” value ([2]; Part A SAD, 15 mg (n = 6)) was 4 and the “Total number of deaths” value ([2]; Part A SAD, 15 mg (n = 6)) was 0. The “Total number of participants withdrawn” value ([2]; Part A SAD, 15 mg (n = 6)) was 0, the “Related AE” value ([2]; Part A SAD, 15 mg (n = 6)) was 1 (16.7%) and the “Total number … at least one AE” value ([2]; Part A SAD, 15 mg (n = 6)) was 4 (66.7%). For the same molecule, the “Upper respiratory tract infection” value ([2]; Part A SAD, 15 mg (n = 6)) was 0, the “Total number … at least one AE” value ([2]; Part B MAD, 1 mg q.d. 14 days (n = 6)) was 6 (100%) and the “AE leading to withdrawal from treatment” value ([2]; Part B MAD, 1 mg q.d. (n = 6)) was 0. For the same molecule, the “Related serious AE” value ([2]; Part B MAD, 1 mg q.d. (n = 6)) was 0, the “Serious AE” value ([2]; Part B MAD, 1 mg q.d. (n = 6)) was 0 and the “Total number of AEs” value ([2]; Part B MAD, 1 mg q.d. (n = 6)) was 6. The “Total number of deaths” value ([2]; Part B MAD, 1 mg q.d. (n = 6)) was 0, the “Total number of participants withdrawn” value ([2]; Part B MAD, 1 mg q.d. (n = 6)) was 0 and the Cough ([2]; Part B MAD, 1 mg q.d. (n = 6)) was 0. The Headache ([2]; Part B MAD, 1 mg q.d. (n = 6)) was 1 (16.7%), the “Related AE” value ([2]; Part B MAD, 1 mg q.d. (n = 6)) was 0 and the “Upper respiratory tract infection” value ([2]; Part B MAD, 1 mg q.d. (n = 6)) was 2 (33.3%). For the same molecule, the “Total number … at least one AE” value ([2]; Part B MAD, 3 mg q.d. 14 days (n = 6)) was 4 (66.7%), the “AE leading to withdrawal from treatment” value ([2]; Part B MAD, 3 mg q.d. (n = 6)) was 0 and the “Related serious AE” value ([2]; Part B MAD, 3 mg q.d. (n = 6)) was 0. The “Serious AE” value ([2]; Part B MAD, 3 mg q.d. (n = 6)) was 0, the “Total number of AEs” value ([2]; Part B MAD, 3 mg q.d. (n = 6)) was 11 and the “Total number of deaths” value ([2]; Part B MAD, 3 mg q.d. (n = 6)) was 0. The “Total number of participants withdrawn” value ([2]; Part B MAD, 3 mg q.d. (n = 6)) was 0, the Cough ([2]; Part B MAD, 3 mg q.d. (n = 6)) was 1 (16.7%) and the Headache ([2]; Part B MAD, 3 mg q.d. (n = 6)) was 2 (33.3%). For the same molecule, the “Related AE” value ([2]; Part B MAD, 3 mg q.d. (n = 6)) was 1 (16.7%), the “Upper respiratory tract infection” value ([2]; Part B MAD, 3 mg q.d. (n = 6)) was 3 (50.0%) and the “Total number … at least one AE” value ([2]; Part B MAD, 10 mg q.d. 14 days (n = 6)) was 6 (100%). For the same molecule, the “AE leading to withdrawal from treatment” value ([2]; Part B MAD, 10 mg q.d. (n = 6)) was 0, the “Related serious AE” value ([2]; Part B MAD, 10 mg q.d. (n = 6)) was 0 and the “Serious AE” value ([2]; Part B MAD, 10 mg q.d. (n = 6)) was 0. The “Total number of AEs” value ([2]; Part B MAD, 10 mg q.d. (n = 6)) was 13, the “Total number of deaths” value ([2]; Part B MAD, 10 mg q.d. (n = 6)) was 0 and the “Total number of participants withdrawn” value ([2]; Part B MAD, 10 mg q.d. (n = 6)) was 0. The Cough ([2]; Part B MAD, 10 mg q.d. (n = 6)) was 0, the Headache ([2]; Part B MAD, 10 mg q.d. (n = 6)) was 0 and the “Related AE” value ([2]; Part B MAD, 10 mg q.d. (n = 6)) was 0. For the same molecule, the “Upper respiratory tract infection” value ([2]; Part B MAD, 10 mg q.d. (n = 6)) was 2 (33.3%), the “Total number … at least one AE” value ([2]; Part B MAD, 15 mg b.i.d. 14 days (n = 6)) was 4 (66.7%) and the “AE leading to withdrawal from treatment” value [2, 3] was 0. The “Related serious AE” value [2, 3] was 0, the “Serious AE” value [2, 3] was 0 and the “Total number of AEs” value [2, 3] was 8. For the same molecule, the “Total number of deaths” value [2, 3] was 0, the “Total number of participants withdrawn” value [2, 3] was 0 and the Cough [2, 3] was 0. The Headache [2, 3] was 2 (33.3%), the “Related AE” value [2, 3] was 0 and the “Upper respiratory tract infection” value [2, 3] was 0. For the same molecule, the “severity of adverse events” value ([2]; after single and multiple doses, all adverse events) was “mild or moderate” and the safety and tolerability ([2]; up to a single dose of 15 mg or multiple doses up to 15 mg b.i.d. for 14 days) was “safe and well tolerated”.
